{"data": "Measured values collected from several papers", "LRRK2": "Leucine-rich repeat serine/threonine-protein kinase 2 (LRRK2, Homo sapiens, UniProt Q5S007)", "LRRK2 G2019S": "Leucine-rich repeat serine/threonine-protein kinase 2 (LRRK2, Homo sapiens, UniProt Q5S007, G2019S)", "note": "Compare with care: the assays were run in different laboratories."}
{"SMILES": "C=CC(=O)N1CCC(C(=O)NCC(=O)N2CCN(c3nc(-c4cnc(N)nc4C(F)F)nc(N4CCOCC4)n3)CC2)CC1", "target": "LRRK2", "observed": "binding", "method": "competition with immobilised ligand", "concentration": "1 µM", "remaining binding [%]": 63}
{"SMILES": "c1cncc(-c2cccc(Nc3nccc(NC4CCCCC4)n3)c2)c1", "target": "LRRK2 G2019S", "observed": "binding", "method": "competition with immobilised ligand", "concentration": "10 µM", "remaining binding [%]": 61}
{"SMILES": "CCN1CCN(Cc2ccc(C(=O)Nc3ccc(C)c(Oc4ccc5c(c4)CC(=O)N5)c3)cc2C(F)(F)F)CC1", "target": "LRRK2", "observed": "binding", "method": "competition with immobilised ligand", "concentration": "1 µM", "remaining binding [%]": 100}
{"SMILES": "COc1cnc(Nc2cccc(S(N)(=O)=O)c2)nc1N1CCN(c2ccccc2)CC1", "target": "LRRK2", "observed": "binding", "method": "competition with immobilised ligand", "concentration": "1 µM", "remaining binding [%]": 80}
{"SMILES": "CN(C)c1nccc(-c2cnn3ncccc23)n1", "target": "LRRK2 G2019S", "observed": "binding", "concentration": "1 µM", "remaining binding [%]": 69}
{"SMILES": "CS(=O)(=O)N1CCCC(NC(=O)[C@H](CCC2CCCCC2)NC(=O)c2ccc(CNC(=O)c3cnc4ccccn34)cc2)C1 (stereo partly shown)", "target": "LRRK2 G2019S", "observed": "cell-free assay", "method": "competition with immobilised ligand", "concentration": "0.1 µM", "remaining binding [%]": 100}
{"SMILES": "CN(C)c1nccc(-c2cnc3ncccn23)n1", "target": "LRRK2 G2019S", "observed": "binding", "concentration": "1 µM", "remaining binding [%]": 71}
{"SMILES": "Cc1nc(C2CCN(C(=O)c3ccc(OC(F)(F)F)cc3N)CC2)c2ncc(N3CCN(C)CC3)cc2n1", "target": "LRRK2 G2019S", "observed": "cell-free assay", "method": "competition with immobilised ligand", "concentration": "1 µM", "remaining binding [%]": 100}
{"SMILES": "CNC(=O)[C@@H]1CC[C@@H](n2c(-c3ccc4cnccc4c3)nc3ccc(C(=O)NCc4cccc(C(N)=O)c4)cc32)C1", "target": "LRRK2 G2019S", "observed": "binding", "method": "competition with immobilised ligand", "concentration": "1 µM", "remaining binding [%]": 100}
{"SMILES": "CN(CCCC(F)(F)F)c1nccc(-c2cnn3ncccc23)n1", "target": "LRRK2", "observed": "binding", "concentration": "1 µM", "remaining binding [%]": 100}
{"SMILES": "Cn1cc(Cl)c2c(Oc3c(F)cc(Nc4cc(Cl)nc(N)n4)cc3F)ccnc21", "target": "LRRK2", "observed": "cell-free assay", "method": "competition with immobilised ligand", "concentration": "0.1 µM", "remaining binding [%]": 75}
{"SMILES": "F[C@@H]1CCN(c2nccc(-c3cnn4ncccc34)n2)C1", "target": "LRRK2", "observed": "binding", "concentration": "1 µM", "remaining binding [%]": 100}
{"SMILES": "Cc1cnc(Nc2ccc(C(=O)N3CCC(N4CCCC4)CC3)cc2)nc1-c1cc2ccccc2s1", "target": "LRRK2", "observed": "binding", "method": "competition with immobilised ligand", "concentration": "1 µM", "remaining binding [%]": 8.3}
{"SMILES": "CC(=O)N1CCC(c2ccc(C(=O)NC(=N)N)cc2C(F)(F)F)CC1", "target": "LRRK2 G2019S", "observed": "cell-free assay", "method": "competition with immobilised ligand", "concentration": "1 µM", "remaining binding [%]": 100}
{"SMILES": "O=C(c1ccc(Nc2ncc(Cl)c(-c3ccc(Cl)s3)n2)cc1)N1CCC(N2CCCC2)CC1", "target": "LRRK2", "observed": "binding", "method": "competition with immobilised ligand", "concentration": "1 µM", "remaining binding [%]": 3.3}
{"SMILES": "CN(C)c1ncc(F)c(-c2cnn3ncccc23)n1", "target": "LRRK2 G2019S", "observed": "binding", "concentration": "1 µM", "remaining binding [%]": 100}
{"SMILES": "COc1cnc(Nc2cccc(S(N)(=O)=O)c2)nc1N1CCN(c2ccccc2)C(=O)C1", "target": "LRRK2", "observed": "binding", "method": "competition with immobilised ligand", "concentration": "1 µM", "remaining binding [%]": 95}
{"SMILES": "CC(=O)c1c(NS(C)(=O)=O)c2cc(-c3ccc(Cl)cc3)c(-c3ccc(Cl)cc3Cl)nc2n(C)c1=O", "target": "LRRK2", "observed": "cell-free assay", "method": "competition with immobilised ligand", "concentration": "1 µM", "remaining binding [%]": 65}
{"SMILES": "O=C(Nc1c[nH]nc1C(=O)NC1CCNCC1)c1cc(F)cc(F)c1", "target": "LRRK2", "observed": "binding", "method": "competition with immobilised ligand", "concentration": "1 µM", "remaining binding [%]": 92}
{"SMILES": "Nc1ncc2c(n1)-c1c([nH]c3ccc(C#CC4CC4)cc13)CCCC2", "target": "LRRK2", "observed": "binding", "method": "competition with immobilised ligand", "concentration": "1 µM", "remaining binding [%]": 83}
{"SMILES": "N[C@H]1CCN(c2nccc(-c3cnn4ncccc34)n2)C1", "target": "LRRK2 G2019S", "observed": "binding", "concentration": "1 µM", "remaining binding [%]": 89}
{"SMILES": "O=C(N[C@H]1CCCCC/C=C\\C2C[C@@]2(C(=O)O)NC(=O)[C@@H]2C[C@@H](Oc3ccncc3)CN2C1=O)OC1CCCC1 (stereo partly shown)", "target": "LRRK2 G2019S", "observed": "binding", "method": "competition with immobilised ligand", "concentration": "1 µM", "remaining binding [%]": 86}
{"SMILES": "O=C(NCCCN1CCOCC1)c1ccc(Nc2nccc(-c3cc4ccccc4s3)n2)cc1", "target": "LRRK2 G2019S", "observed": "binding", "method": "competition with immobilised ligand", "concentration": "1 µM", "remaining binding [%]": 69}
{"SMILES": "C[C@@H](c1ccc(-n2cnc3c(N)ncnc32)cc1)N1CCc2nn(C)c(Cc3ccccc3)c2C1=O", "target": "LRRK2", "observed": "binding", "method": "competition with immobilised ligand", "concentration": "0.1 µM", "remaining binding [%]": 93}
{"SMILES": "C[C@@H]1CCN(c2nccc(-c3cnn4ncccc34)n2)C1", "target": "LRRK2 G2019S", "observed": "binding", "concentration": "1 µM", "remaining binding [%]": 63}
{"SMILES": "COc1ncc2cc3ccccc3nc2c1C#N", "target": "LRRK2 G2019S", "observed": "cell-free assay", "method": "competition with immobilised ligand", "concentration": "5 µM", "remaining binding [%]": 100}
{"SMILES": "O=C(NCC1CCOCC1)c1n[nH]cc1NC(=O)c1c(F)cccc1F", "target": "LRRK2 G2019S", "observed": "binding", "method": "competition with immobilised ligand", "concentration": "1 µM", "remaining binding [%]": 89}
{"SMILES": "O=C(O)[C@@H]1[C@@H](Cn2nnc3ccccc3c2=O)CC[C@H]1C(=O)c1ccc(OCCC2CCOCC2)cc1", "target": "LRRK2", "observed": "cell-free assay", "method": "competition with immobilised ligand", "concentration": "1 µM", "remaining binding [%]": 100}
{"SMILES": "O=C(NCCCN1CCOCC1)c1ccc(Nc2ncc(Cl)c(-c3ccc(Cl)s3)n2)cc1", "target": "LRRK2", "observed": "binding", "method": "competition with immobilised ligand", "concentration": "1 µM", "remaining binding [%]": 24}
{"SMILES": "CCC(=N\\O)/C(C)=C/c1ccc(F)cc1", "target": "LRRK2", "observed": "cell-free assay", "method": "competition with immobilised ligand", "concentration": "1 µM", "remaining binding [%]": 90}
{"SMILES": "O=C(c1ccc(Nc2nccc(-c3cc4ccccc4s3)n2)cc1)N1CCC(N2CCCC2)CC1", "target": "LRRK2", "observed": "binding", "method": "competition with immobilised ligand", "concentration": "1 µM", "remaining binding [%]": 40}
{"SMILES": "CN(c1nccc(-c2cnn3ncccc23)n1)C1CC1", "target": "LRRK2", "observed": "binding", "concentration": "1 µM", "remaining binding [%]": 100}
{"SMILES": "O=C(c1ccc(Nc2ncc(Cl)c(-c3cc4ccccc4s3)n2)cc1)N1CCC(N2CCCC2)CC1", "target": "LRRK2", "observed": "binding", "method": "competition with immobilised ligand", "concentration": "1 µM", "remaining binding [%]": 12}
{"SMILES": "CN1CCN(c2ccc(Nc3nccc(-c4cccc([N+](=O)[O-])c4)n3)cc2C(F)(F)F)CC1", "target": "LRRK2 G2019S", "observed": "binding", "concentration": "10 µM", "remaining binding [%]": 49}
